Peptide text beside a SMILES is read from it. * marks the point of attachment. Cbz = O=C(OCc1ccccc1)*
Key:
[1] = Light-driven conversion of caged probe to active probe; assay type: physicochemical; settings: 349 nm pulsed UV laser; caged fluorescein derivative as reference (Fig. S-6)
How it was run: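 Uncaging by 349 nm diode-pumped Q-switched UV laser (5 ns pulses, 1 kHz, […] pulse energy) of the sample in a quartz cuvette. Dose was set by the number of pulses delivered and compared against an […] (CMNB)-fluorescein reference standard.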

[2] = tested on: proteasome Ch-L catalytic subunit in yeast cell lysate (defective T-L/Ca-L); assay: Yeast cell lysate assay, double mutant strain; assay type: biochemical; settings: MG132 5 μM, peptide 5 9.25 μM, Fig. 1A green
[3] = tested on: 20S proteasome T-L active site; assay type: biochemical, Saccharomyces cerevisiae; settings: 30 μM peptide 5; 100 μM Boc-LRR-amc; purified 20S proteasome, Buffer A, 30 °C; λex 380 nm, λem 460 nm; Fig. 2B
[4] = tested on: 20S proteasome Ca-L active site; assay type: biochemical, Saccharomyces cerevisiae; settings: 30 μM peptide 5; 100 μM Z-LLE-βna; purified 20S proteasome, Buffer A, 30 °C; λex 342 nm, λem 425 nm; Fig. 2B
[5] = tested on: proteasome with defective Ch-L subunit in yeast cell lysate; assay: Yeast cell lysate assay, defective Ch-L subunit; assay type: biochemical; settings: peptide 9.25 μM; ~1 mg protein/mL lysate; λex 600 nm, λem 700 nm; Fig. 1A brown
How it was run: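 Yeast cells (catalytic Thr→Ala) were harvested in log phase into 50 mM Tris-HCl pH 7.4, 1 mM EDTA, 5 mM MgCl2, drop-frozen in liquid nitrogen, cryolysed by grinding mill, and cleared (14000 rpm, 20 min, 4 °C). Protein was set equal by Bradford. The sensor was added as half the assay volume from a 2× solution, and fluorescence change was followed on a plate reader.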

Q: For “Ac-His-Trp-Ser-Leu-N(DMNB)-Lys(Fl)-amide [Peptide 10]”, which “Quantum yield for the photolytic conversion of 10 to 5” value [1] is on record?
A: Its value is 0.08.

Q: With `CC(C)C[C@@H](C=O)NC(=O)[C@H](CC(C)C)NC(=O)[C@H](CC(C)C)NC(=O)OCc1ccccc1` [MG132] (Cbz-Leu-Leu-Leu-aldehyde) as the compound, how does the “Effect of inhibitor on hydrolytic activity towards peptide 5 in lysate” value [2] read?
A: The value was “completely abolishes hydrolytic activity”.

Q: Which results are given for “Ac-His-Trp-Ser-Leu-Lys(Fl)-amide [Peptide 5]”?
A: Effect of Ch-L substrate on rate of T-L substrate processing [3]: reduces the rate; Effect of Ch-L substrate on rate of Ca-L substrate processing [4]: reduces the rate; Fluorescence change of the sensor in lysate with defective Ch-L subunit [5]: barely perceptible fluorescence change

— article PMC2820722 (Journal of the American Chemical Society, 2010)
